{"source": "ChEMBL document CHEMBL3526142", "about": "“Biotransformation of a novel antimitotic agent, I-387, by mouse, rat, dog, monkey, and human liver microsomes and in vivo pharmacokinetics in mice” (Drug Metab Dispos, 2011)", "key": {"[1]": {"assay": "Terminal half life in ICR mouse at 15 mg/kg, ip by LC-MS/MS analysis", "format": "ADME, organism-based", "set-up": "dose 15 mg/kg, route intraperitoneal", "conditions": "in vivo, read-out: beta t1/2 (converted)", "how_it_was_run": "(§1)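 Male ICR mice (20–25 g) given the compound intraperitoneally or by gavage in 10% DMSO/PEG300. Three to four mice were sacrificed per time point and plasma collected from the vena cava. Plasma was precipitated with acetonitrile containing internal standard and analysed by LC-MS/MS. Noncompartmental analysis of mean concentration-time data: terminal t1/2 = ln2/λz; Tmax by inspection; n = 3/dose group.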"}, "[2]": {"assay": "Mean residence time (infinity) in ICR mouse at 1 mg/kg, po via gavage by LC-MS/MS analysis", "format": "ADME, organism-based", "set-up": "dose 1 mg/kg, route oral", "conditions": "in vivo", "how_it_was_run": "(§2)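 Male ICR mice (5–6 weeks, 20–25 g), single doses of 1, 5 or 15 mg/kg in 10% DMSO/PEG300, given iv by tail vein, ip, or orally by gavage. Three to four mice per time point, euthanized under isoflurane, blood drawn from posterior vena cava. Plasma protein precipitated with acetonitrile containing internal standard, then LC-MS/MS (MRM m/z 388.2→192). Noncompartmental analysis of mean concentration-time data, AUCinf by trapezoidal rule with extrapolation, CL = dose/AUCinf, Cmax read from the curve. F = (AUCnon-iv × dose iv)/(AUCiv × dose non-iv). n = 3 per dose group.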"}, "[3]": {"assay": "Cmax in ICR mouse at 1 mg/kg, po via gavage by LC-MS/MS analysis", "format": "ADME, organism-based", "set-up": "dose 1 mg/kg, route oral", "conditions": "in vivo", "how_it_was_run": "as §2"}, "[4]": {"assay": "AUC (infinity) in ICR mouse at 1 mg/kg, po via gavage by LC-MS/MS analysis", "format": "ADME, organism-based", "set-up": "time infinity, dose 1 mg/kg, route oral", "conditions": "plasma", "how_it_was_run": "as §2"}, "[5]": {"assay": "Oral bioavailability in ICR mouse at 1 mg/kg via gavage after 30 mins by LC-MS/MS analysis", "format": "ADME, organism-based", "conditions": "in vivo", "how_it_was_run": "(§3)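 Male ICR mice (5–6 weeks, 20–25 g) dosed by gavage in 10% DMSO in PEG300. Three to four mice per time point were euthanized under isoflurane and blood taken from the posterior vena cava. Plasma was acetonitrile-precipitated and analysed by LC-MS/MS (MRM m/z 388.2→192). Tmax read by visual inspection. F = (AUC_oral × dose_iv)/(AUC_iv × dose_oral), with AUC_inf by trapezoidal rule; n = 3/dose group.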"}, "[6]": {"assay": "Terminal half life in ICR mouse at 5 mg/kg, po via gavage by LC-MS/MS analysis", "format": "ADME, organism-based", "set-up": "dose 5 mg/kg, route oral", "conditions": "in vivo, read-out: beta t1/2 (converted)", "how_it_was_run": "as §1"}, "[7]": {"assay": "Oral bioavailability in ICR mouse at 5 mg/kg via gavage after 30 mins by LC-MS/MS analysis", "format": "ADME, organism-based", "conditions": "in vivo", "how_it_was_run": "as §3"}, "[8]": {"assay": "Mean residence time (infinity) in ICR mouse at 15 mg/kg, po via gavage by LC-MS/MS analysis", "format": "ADME, organism-based", "set-up": "dose 15 mg/kg, route oral", "conditions": "in vivo", "how_it_was_run": "as §2"}, "[9]": {"assay": "Cmax in ICR mouse at 15 mg/kg, po via gavage by LC-MS/MS analysis", "format": "ADME, organism-based", "set-up": "dose 15 mg/kg, route oral", "conditions": "in vivo", "how_it_was_run": "as §2"}, "[10]": {"assay": "AUC (infinity) in ICR mouse at 15 mg/kg, po via gavage by LC-MS/MS analysis", "format": "ADME, organism-based", "set-up": "time infinity, dose 15 mg/kg, route oral", "conditions": "plasma", "how_it_was_run": "as §2"}, "[11]": {"assay": "Drug metabolism in mouse liver microsomes assessed as (3-(1H-indol-2-yl)phenyl)(3,4,5-trimethoxyphenyl)methanol formation at 0.5 uM after 2 hrs by LC-MS/MS analysis in presence of 3 mM NADPH", "format": "ADME", "how_it_was_run": "(§4)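 Pooled liver microsomes (1 mg/ml protein) incubated with 0.5 µM substrate and 3 mM NADPH in 65 mM potassium phosphate, pH 7.4, 1% methanol, at 37°C for 2 h. Stopped with ice-cold acetonitrile containing internal standard, centrifuged. Supernatant analysed by LC-MS/MS on a C18 column, 15-min gradient, with product ion scans for metabolite identification.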"}, "Liver": {"system": "Liver", "assay": "Drug level in mouse liver microsomes assessed as compound retention time treated with 0.5 uM I-387 after 2 hrs by LC-MS/MS analysis", "format": "ADME", "how_it_was_run": "as §4"}, "Liver microsome [12]": {"system": "Liver microsome", "assay": "Drug level in rat liver microsomes assessed as compound retention time treated with 0.5 uM I-387 after 2 hrs by LC-MS/MS analysis", "format": "ADME", "how_it_was_run": "as §4"}, "Liver microsome [13]": {"system": "Liver microsome", "assay": "Drug level in dog liver microsomes assessed as compound retention time treated with 0.5 uM I-387 after 2 hrs by LC-MS/MS analysis", "format": "ADME, Canis lupus familiaris", "how_it_was_run": "as §4"}, "[14]": {"assay": "Retention time of the compound at 0.5 uM by LC-MS/MS analysis", "format": "physicochemical", "how_it_was_run": "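After a 2 h incubation at 37°C with liver microsomes (1 mg/ml protein, 3 mM NADPH, 0.5 μM substrate, pH 7.4 phosphate buffer), samples were quenched with acetonitrile and centrifuged. Supernatant separated on a C18 column (15 min run, linear gradient 100% A to 100% B over 7 min) with LC-MS/MS ion trap detection.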"}, "[15]": {"assay": "Antitumor activity against human MESSA/DX5 cells xenografted in nu/nu mouse assessed as decrease in tumor growth at 10 mg/kg, ip 2 days per week for weeks", "format": "functional", "conditions": "MES-SA/Dx5, ip, 48 h, route intraperitoneal"}, "[16]": {"assay": "Plasma concentration in ICR mouse at 15 mg/kg, ip measured for 30 hrs by LC-MS/MS analysis", "format": "ADME, organism-based", "set-up": "dose 15 mg/kg, route intraperitoneal", "how_it_was_run": "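Male ICR mice given 15 mg/kg intraperitoneally in 10% DMSO/PEG300. Plasma from 3–4 mice per time point was collected via the posterior vena cava, protein-precipitated with acetonitrile plus internal standard, and quantified by LC-MS/MS (MRM m/z 388.2→192).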"}, "[17]": {"assay": "Terminal half life in ICR mouse at 1 mg/kg, iv by LC-MS/MS analysis", "format": "ADME, organism-based", "set-up": "dose 1 mg/kg, route intravenous", "conditions": "in vivo, read-out: beta t1/2 (converted)", "how_it_was_run": "(§5)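 Tail-vein injection in male ICR mice (5–6 weeks), vehicle 10% DMSO in PEG300. Serial terminal sampling of 3–4 mice per time point, with posterior vena cava blood. Plasma was acetonitrile-precipitated and measured by LC-MS/MS. Noncompartmental analysis of mean data: t1/2 = ln2/λz, CL = dose/AUC_inf, Vd_ss = CL × MRT_inf; n = 3/dose group.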"}, "[18]": {"assay": "Volume of distribution at steady state in ICR mouse at 1 mg/kg, iv by LC-MS/MS analysis", "format": "ADME, organism-based", "set-up": "dose 1 mg/kg, route intravenous", "conditions": "in vivo, read-out: Vdss", "how_it_was_run": "as §5"}, "[19]": {"assay": "Mean residence time (infinity) in ICR mouse at 5 mg/kg, iv by LC-MS/MS analysis", "format": "ADME, organism-based", "set-up": "dose 5 mg/kg, route intravenous", "conditions": "in vivo", "how_it_was_run": "as §2"}, "[20]": {"assay": "Clearance in ICR mouse at 5 mg/kg, iv by LC-MS/MS analysis", "format": "ADME, organism-based", "set-up": "dose 5 mg/kg, route intravenous", "conditions": "in vivo", "how_it_was_run": "as §2"}, "[21]": {"assay": "Terminal half life in ICR mouse at 15 mg/kg, iv by LC-MS/MS analysis", "format": "ADME, organism-based", "set-up": "dose 15 mg/kg, route intravenous", "conditions": "in vivo, read-out: beta t1/2 (converted)", "how_it_was_run": "as §5"}, "[22]": {"assay": "Cmax in ICR mouse at 15 mg/kg, iv by LC-MS/MS analysis", "format": "ADME, organism-based", "set-up": "dose 15 mg/kg, route intravenous", "conditions": "in vivo", "how_it_was_run": "as §2"}, "[23]": {"assay": "AUC (infinity) in ICR mouse at 15 mg/kg, iv by LC-MS/MS analysis", "format": "ADME, organism-based", "set-up": "time infinity, dose 15 mg/kg, route intravenous", "conditions": "plasma", "how_it_was_run": "as §2"}, "[24]": {"assay": "Clearance in ICR mouse at 15 mg/kg, iv by LC-MS/MS analysis", "format": "ADME, organism-based", "set-up": "dose 15 mg/kg, route intravenous", "conditions": "in vivo", "how_it_was_run": "as §2"}, "[25]": {"assay": "Tmax in ICR mouse at 1 mg/kg, ip by LC-MS/MS analysis", "format": "ADME, organism-based", "set-up": "dose 1 mg/kg, route intraperitoneal", "conditions": "in vivo", "how_it_was_run": "as §1"}, "[26]": {"assay": "Terminal half life in ICR mouse at 5 mg/kg, ip by LC-MS/MS analysis", "format": "ADME, organism-based", "set-up": "dose 5 mg/kg, route intraperitoneal", "conditions": "in vivo, read-out: beta t1/2 (converted)", "how_it_was_run": "as §1"}, "[27]": {"assay": "Mean residence time (infinity) in ICR mouse at 5 mg/kg, ip by LC-MS/MS analysis", "format": "ADME, organism-based", "set-up": "dose 5 mg/kg, route intraperitoneal", "conditions": "in vivo", "how_it_was_run": "as §2"}, "[28]": {"assay": "Metabolic stability in human liver microsomes assessed as half life during phase 1 and 2 at 0.5 uM by LC-MS/MS analysis in presence of 3 mM NADPH and 5 mM UDPGA", "conditions": "read-out: alphat1/2"}}}
{"smiles": "COc1cc(C(=O)c2cccc(-c3cc4ccccc4[nH]3)c2)cc(OC)c1OC", "values": [{"measurement": "half-life", "setting": "[1]", "result": 8.3, "unit": "h"}, {"measurement": "MRT inf", "setting": "[2]", "result": 9, "unit": "h"}, {"measurement": "Cmax", "setting": "[3]", "result": 30, "unit": "ng/mL"}, {"measurement": "AUC(0-inf)", "setting": "[4]", "result": 148, "unit": "ng·h/mL"}, {"measurement": "bioavailability", "setting": "[5]", "result": 24, "unit": "%"}, {"measurement": "half-life", "setting": "[6]", "result": 7.7, "unit": "h"}, {"measurement": "bioavailability", "setting": "[7]", "result": 13, "unit": "%"}, {"measurement": "MRT inf", "setting": "[8]", "result": 8.9, "unit": "h"}, {"measurement": "Cmax", "setting": "[9]", "result": 260, "unit": "ng/mL"}, {"measurement": "AUC(0-inf)", "setting": "[10]", "result": 1070, "unit": "ng·h/mL"}, {"measurement": "Drug metabolism", "setting": "[11]", "result": "metabolite_detected"}, {"measurement": "Retention_time", "setting": "Liver", "result": 11.3, "unit": "min"}, {"measurement": "Retention_time", "setting": "Liver microsome [12]", "result": 11.3, "unit": "min"}, {"measurement": "Retention_time", "setting": "Liver microsome [13]", "result": 11.3, "unit": "min"}, {"measurement": "Retention_time", "setting": "[14]", "result": 11.3, "unit": "min"}, {"measurement": "inhibition in vivo at 10 mg/kg", "setting": "[15]", "result": 76, "unit": "%"}, {"measurement": "concentration at 30 h", "setting": "[16]", "result": "> 71", "unit": "ng/mL"}, {"measurement": "half-life", "setting": "[17]", "result": 7, "unit": "h"}, {"measurement": "Vd", "setting": "[18]", "result": 5.3, "unit": "L/kg"}, {"measurement": "MRT inf", "setting": "[19]", "result": 3.3, "unit": "h"}, {"measurement": "clearance", "setting": "[20]", "result": 22, "unit": "mL/min/kg"}, {"measurement": "half-life", "setting": "[21]", "result": 8.9, "unit": "h"}, {"measurement": "Cmax", "setting": "[22]", "result": 7530, "unit": "ng/mL"}, {"measurement": "AUC(0-inf)", "setting": "[23]", "result": 13400, "unit": "ng·h/mL"}, {"measurement": "clearance", "setting": "[24]", "result": 19, "unit": "mL/min/kg"}, {"measurement": "Tmax", "setting": "[25]", "result": 5, "unit": "min"}, {"measurement": "half-life", "setting": "[26]", "result": 4.9, "unit": "h"}, {"measurement": "MRT inf", "setting": "[27]", "result": 5.5, "unit": "h"}, {"measurement": "half-life at 0.5 µM", "setting": "[28]", "result": 0.5, "unit": "h"}]}
